Measurements collected from several papers.
Protocols differ between the studies behind these lines. ≈ marks a conversion by molar mass, not a printed value.

SMILES | target or system | test | setting | quantity | value
CCCCn1cnc2ccc(-c3ccc(NC(=O)NCc4ccccc4)nc3)cc2c1=O | HCC827 | cell growth or viability, CCK-8 | 72 h | IC50 | 320 nM
COc1cc(C2=CCCc3c2ccc(OC)c3OC(C)c2ccc([N+](=O)[O-])s2)cc(OC)c1OC (centres unmarked) |  | tubulin polymerisation, inhibitor | 20 min | IC50 | > 20000 nM
Cc1n[nH]c2ccc3nc(-c4ccc(C(=O)NCCN(C)C)cc4)c4c(c3c12)CCCCC4 | HCC827 | cell growth or viability | 72 h | GI50 | 7120 nM
COc1cc(C2=CCCCc3c2ccc(OC)c3OC(C)c2cnc([N+](=O)[O-])n2C)cc(OC)c1OC (centres unmarked) |  | tubulin polymerisation, inhibitor | 20 min | IC50 | > 20000 nM
Cc1nc(Nc2ncc(C(=O)Nc3c(C)cccc3Cl)s2)cc(N2CC[C@H](O)C2)n1 | Daudi | cell growth or viability, ATP luminescence | 10 µM, 72 h | inhibition | 75%
CCCCC(=O)Nc1ccc(-c2ccc3ncn(CCC(C)C)c(=O)c3c2)cn1 | HCC827 | cell growth or viability, CCK-8 | 72 h | IC50 | 550 nM
CCc1nc(C(N)=O)c(Nc2ccc(N3CCC(N4CCN(C)CC4)CC3)c(OC)c2)nc1NC1CCOCC1 | HCC827 | cell growth or viability | 72 h | GI50 | 283 nM
Clc1ccc(COC(Cn2ccnc2)c2ccc(Cl)cc2Cl)c(Cl)c1 (centres unmarked) | Nakaseomyces glabratus | microbial growth, broth dilution |  | MIC80 | 0.125 µg/mL (≈ 0.3 µM)
CCCn1cnc2ccc(-c3ccc(N4CCC(C)CC4=O)nc3)cc2c1=O (centres unmarked) | HCC827 | cell growth or viability, CCK-8 | 72 h | IC50 | > 10000 nM
O=C(Nc1cccc2ccccc12)c1ccc(COC(Cn2ccnc2)c2ccc(Cl)cc2Cl)cc1 (centres unmarked) | Nakaseomyces glabratus | microbial growth, broth dilution |  | MIC80 | 8 µg/mL (≈ 15.5 µM)
COc1cc(C2=CCCc3c2ccc(OC)c3OCc2ccc([N+](=O)[O-])s2)cc(OC)c1OC |  | tubulin polymerisation, inhibitor | 20 min | IC50 | > 20000 nM
OC(Cn1cncn1)(Cn1cncn1)c1ccc(F)cc1F | Nakaseomyces glabratus | microbial growth, broth dilution |  | MIC80 | 8 µg/mL (≈ 26.1 µM)
CCCn1cnc2ccc(-c3ccc(NC(=O)c4ccccc4)nc3)cc2c1=O | HCC827 | cell growth or viability, CCK-8 | 72 h | IC50 | 100 nM
O=C(Nc1ccc(F)cc1)c1ccc(COC(Cn2ccnc2)c2ccc(Cl)cc2Cl)cc1 (centres unmarked) | Nakaseomyces glabratus | microbial growth, broth dilution |  | MIC80 | 0.25 µg/mL (≈ 0.516 µM)
COc1cc(C2=CCCCc3c2ccc(OC)c3OCc2cnc([N+](=O)[O-])n2C)cc(OC)c1OC |  | tubulin polymerisation, inhibitor | 20 min | IC50 | > 20000 nM
CCCCn1cnc2ccc(-c3ccc(NC(=O)NC(C)(C)C)nc3)cc2c1=O | HCC827 | cell growth or viability, CCK-8 | 72 h | IC50 | 3970 nM
Cc1n[nH]c2ccc3nc(-c4ccc(C(=O)NCCN(C)C)cc4F)c4c(c3c12)CCCC4 | HCC827 | cell growth or viability | 72 h | GI50 | 611 nM
